Sampled rows, rich in hits. Any-hit rate of the full collection: about 2.3%.
PAX8 reporter – inhibitors of PAX8-driven TPO luciferase reporter, primary screen, RMG-I cells, single concentration | SteadyGlo, 24 h | inhibition, % at 12.6 µM | 1.2% of 360,000 active | AID 652154, 2013;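 active = mean replicate inhibition at least 60% with every replicate also reaching 60%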;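 also: luciferase light reporting Pax8 driven TPO promoter activity; plate controls were median of neutral control wells for no effect and mitoxantrone controls for full effect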
PfHsp90 set2 – growth inhibition of PfHsp90-expressing yeast, primary screen, antimalarial PfHsp90 inhibitor project, S. cerevisiae, BacTiter-Glo luminescence, single point, set 2 | BacTiter-Glo ATP, 48 h; yeast lacking PDR1 and PDR3 efflux regulators | inhibition, % at 9.4 µM | 0.32% of 310,000 active | AID 504621, 2011;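 active = every replicate shows inhibition above about 80%, whatever the replicate mean, limit read from the data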;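 also: 0% = DMSO neutral controls and 100% = 20 µM radicicol positive controls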
Rtt109 HAT inh – inhibitors of C. albicans Rtt109/Vps75 HAT, primary screen, biochemical, ThioGlo CoA-SH fluorescence, plate reader; 0.16% of 330,000 active; purified Rtt109/Vps75, 4 h; inhibition, % at 34.9 µM; Histone acetyltransferase RTT109 (Candida albicans (strain SC5314 / ATCC MYA-2876)), …;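 active = inhibition of at least 50% in every replicate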
Target sequence (Q5AAJ8 whole entry, looked up): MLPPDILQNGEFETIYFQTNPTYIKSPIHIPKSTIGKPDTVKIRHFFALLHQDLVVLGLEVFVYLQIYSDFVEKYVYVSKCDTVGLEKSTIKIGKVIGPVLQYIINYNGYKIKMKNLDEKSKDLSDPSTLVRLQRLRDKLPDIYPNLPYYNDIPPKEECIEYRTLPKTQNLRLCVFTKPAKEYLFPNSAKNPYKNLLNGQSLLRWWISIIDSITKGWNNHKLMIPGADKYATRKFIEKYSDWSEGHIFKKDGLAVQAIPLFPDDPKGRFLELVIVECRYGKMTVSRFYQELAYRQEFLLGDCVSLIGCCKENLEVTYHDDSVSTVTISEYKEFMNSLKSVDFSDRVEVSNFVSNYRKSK
N-glyco inh – increase of ERlucT glycosylation luciferase signal, primary screen, N-linked glycosylation inhibitor project, D54 ERlucT cells, luminescence, set 2 | D54 ERlucT glycosylation luciferase reporter, 24 h; percent of 100 nM tunicamycin response | reporter increase, % at 12.5 µM | 0.23% of 360,000 active | AID 588692, 2011;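 active = mean luciferase reporter signal, scaled so untreated is 0 and the glycosylation-blocking control 100, at or above a set limit in every replicate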;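 also: luciferase carries N-glycosylation sites so blocking glycosylation raises the light; 0% = median of neutral control wells and 100% = median of 100 nM tunicamycin wells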
Arr AP2 block – inhibitors of beta-arrestin/AP2 binding, primary screen, biochemical, GPCR trafficking, flow cytometry; inhibition, % at 10 µM; FITC-arrestin peptide / GST-AP2 beads; AP2 beta2 appendage carries R879A mutation; 0.31% of 340,000 active; beta-arrestin 1 C-terminal peptide binding to AP2 beta2-adaptin appendage (human);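 active = inhibition above a set limit, near 3 SD of compounds lacking own fluorescence, cut at about 54% in these data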;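 also: plate controls were DMSO wells for no effect and 5 µM unlabelled arrestin peptide for full effect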
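Test system: GST-tagged AP2 beta2-adaptin appendage (R879A) on 4 µm glutathione beads; also added: fluorescein-tagged arrestin peptide at 50 nM final; timing: 12 min plus 1 h, RT; signal: flow cytometry, FL1 (488/535 nm); read-out: percent drop in bead-associated FITC signal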
HIV Env fusion – inhibitors of HIV-1 Env-driven cell-cell fusion, primary screen, HeLa-JRFL effector, CEM21 target cells, luciferase | 1.1% of 360,000 active | AID 651610, 2012 | inhibition, % at 12.3 µM;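 active = mean replicate inhibition score of at least 50 and every replicate individually at or above 50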;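 also: 0% = plate neutral controls and 100% = maraviroc near 300 nM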
The depositor's hits bear a star; ? = inconclusive; · = not tested or not shown; [ ] = another dose, or the depositor's remark.

SMILES | PAX8 reporter | PfHsp90 set2 | Rtt109 HAT inh | N-glyco inh | Arr AP2 block | HIV Env fusion
O=C(NCc1ccccc1)C1Cc2c(-c3ccc4c(c3)OCO4)ccnc2O1 (centres undefined) | 67.6* | · | · | 12.9 | · | -203.0
CCSc1ccccc1C(=O)Nc1ccc([N+](=O)[O-])cc1OC | -4.1 | 1.1 | 55.3* | -0.7 | 23.4 | 3.8
C[C@@H]1CN([C@H](C)CO)C(=O)Cc2cc(NC(=O)C3CC3)ccc2O[C@H]1CN(C)S(=O)(=O)c1ccc(F)cc1 | · | · | · | · | · | -6.8[16.7 µM]
COc1ccccc1NC(=O)CSC(N)=O | · | -38.9 | 135.0* | 4.4 | 8.9 | ·
C#CCOCCOCCOCCNc1nc(N2CCN(C(=O)C([C@@H](C)O)n3cc([C@@H](N)CCCCN)nn3)CC2)nc(N2CCN(C(=O)C([C@@H](C)O)n3cc([C@@H](N)CCCCN)nn3)CC2)n1 (some centres undefined) | -8.0 | 2.2 | 73.3* | 3.7 | 0.5 | ·
Cc1ccc(O)c(C=Nc2cc(C)ccc2O)c1 | · | -7.5 | 0.1 | -1.9 | 10.4 | ·
CC(C)=C1C2CCC1C(C(=O)NCc1ccccc1)C2C(=O)O (centres undefined) | · | 5.6 | -3.4 | 0.9 | -7.6 | 66.6*
COc1ccc(OC)c(C2(O)CSC(=Nc3cccnc3)N2Cc2ccco2)c1 (centres undefined) | 13.4 | 2.2 | -11.9 | -2.1 | 8.6 | 21.6
COc1ccc(-c2nnn(CC(=O)N(Cc3cccs3)C(C)C(=O)NC3CCCC3)n2)cc1OC (centres undefined) | · | -16.9 | 27.1 | 3.3 | -9.4 | 78.2*
COc1ccc(-c2nnn(Cc3ccccc3)n2)cc1OC | -31.1 | -16.8 | -2.4 | -1.8 | -13.9 | -8.9
O=C(Cc1ccccc1)N/N=C/c1cc(Br)cc(Br)c1O | 24.8 | -4.3 | -2.1 | -2.6 | 9.0 | 9.4
C[C@@H]1CCCCO[C@H](CN(C)C(=O)c2ccccc2)[C@@H](C)CN([C@@H](C)CO)C(=O)c2cc(NC(=O)C3CCCCC3)ccc2O1 | 5.7 | · | · | · | · | -6.5[16.7 µM]
O=C(c1oc2ccccc2c1CSCc1ccccc1)N1CCN(c2ncccn2)CC1 | · | -33.3 | -3.5 | -1.9 | 14.8 | 55.6*
Cc1nc2ccccc2nc(C)c1=NOCc1cccc(Cl)c1 | 26.3 | 10.0 | -25.1 | -2.3 | 7.4 | 68.8*
CCCC(=O)Nc1ccc2c(c1)OC[C@@H](C)N(Cc1ccccn1)C[C@@H](C)[C@H](OC)CN(C)C2=O | -27.8 | · | · | · | · | -15.0[16.7 µM]
CCC(CC)Nc1ccc(C(CC(N)=O)NC(=O)Cc2ccc(Br)cc2)cc1[N+](=O)[O-] (centres undefined) | 31.1 | -8.5 | 4.6 | 49.8* | -6.0 | 19.8
COc1ccc(S(=O)(=O)N(C)C[C@H]2Oc3ccc(NC(=O)C4CCCCC4)cc3CC(=O)N([C@@H](C)CO)C[C@@H]2C)cc1 | -21.9 | · | · | · | · | 9.9[16.7 µM]
CCNC(=O)C[C@H]1CC[C@H]2[C@@H](COc3ccc(NS(C)(=O)=O)cc3C(=O)N2C)O1 | -30.6 | · | · | · | · | -3.8[16.7 µM]
CON(C)C(=O)CC1(CN(Cc2ccccc2)C(=O)OC(C)(C)C)CCCCC1 | -5.0 | -3.0 | 3.3 | -5.0 | 9.1 | 13.4
CO[C@H]1CN(C)C(=O)c2cc(NC(C)=O)ccc2OC[C@H](C)N(Cc2ccccc2F)C[C@@H]1C | · | · | · | · | · | -2.8[16.7 µM]
Nc1cc(Nc2ccccc2)ccn1 | 5.3 | -22.5 | -3.7 | -0.3 | 0.9 | -3.5
Cn1nnnc1Sc1ncnc2scc(-c3ccc4c(c3)OCO4)c12 | 101.0* | 8.9 | 1.3 | -8.8 | 17.3 | -9.2
Cc1noc(C)c1NC(=O)NCC[C@@H]1CC[C@@H](NC(=O)Cc2cccnc2)[C@@H](CO)O1 | -3.9 | · | · | · | · | -0.9[16.7 µM]
COc1ccc(N2CCc3c(C)nc4c(OC)cc(OC)cc4c32)cc1 | 46.9 | -0.4 | ? | ? | 41.0 | 4.8
C[C@H]1CN([C@@H](C)CO)S(=O)(=O)c2ccc(C3=CCCC3)cc2O[C@H]1CN(C)Cc1ccccn1 | 7.0 | · | · | · | · | ·
SMILES | PAX8 reporter | PfHsp90 set2 | Rtt109 HAT inh | N-glyco inh | Arr AP2 block | HIV Env fusion
O=C(C[C@H]1C[C@H]2c3cc(NC(=O)Cc4ccncc4)ccc3O[C@H]2[C@@H](CO)O1)NCc1ccncc1 | -13.6 | · | · | · | · | 93.4*[16.7 µM]
COc1cccc(/C=C2\SC(=S)N(CCC(=O)N3CCCCC3)C2=O)c1 | 5.7 | -20.6 | -13.3 | 39.0* | 9.4 | 10.9
COc1cccc(-c2cc(=O)[nH][nH]2)c1 | -3.1 | -6.1 | 4.9 | -0.9 | 0.1 | 5.0
C[C@@H]1CN([C@@H](C)CO)C(=O)c2cc(NC(=O)c3ccccc3)ccc2O[C@@H](C)CCCCO[C@H]1CN(C)Cc1ccc(C(=O)O)cc1 | 6.1 | · | · | · | · | 62.4*[16.7 µM]
COc1ccccc1C(=O)Nc1ccc2c(c1)OC[C@@H](C)N(C(C)=O)C[C@H](C)[C@@H](OC)CN(C)C2=O | 20.7 | · | · | · | · | 0.5[16.7 µM]
CC(C)(C)OC(=O)N1CCC[C@@H]1CO | · | 6.1 | -2.7 | 0.9 | -2.5 | ·
CCCNC(=O)N1CC2(CCN(S(C)(=O)=O)CC2)c2c(n(C)c3cc(OC)ccc23)[C@H]1CO | -20.8 | · | · | · | · | ·
CCCCCCCCCCCCCCCC(=O)OC(CC(=O)O)C[N+](C)(C)C (centres undefined) | -2.6 | 108.8* | ? | -0.1 | -3.3 | -8.0
Cc1ccccc1-c1ccc(C2[C@H]3CNC[C@@H]2N3S(=O)(=O)c2ccc(Cl)cc2)cc1 (some centres undefined) | 14.4 | · | · | · | · | ·
C[C@H](CO)N1C[C@H](C)[C@@H](CN(C)S(C)(=O)=O)OCCCC[C@H](C)Oc2ccc(NC(=O)CCC(F)(F)F)cc2C1=O | -5.1 | · | · | · | · | 1.6[16.7 µM]
CO[C@@H]1CN(C)C(=O)c2ccc(NC(=O)c3ccccc3)cc2OC[C@H](C)N(CC2CC2)C[C@@H]1C | · | · | · | · | · | 4.2[16.7 µM]
CS(=O)(=O)Nc1ccc2c(c1)[C@H]1C[C@@H](CC(=O)NCCN3CCCCC3)O[C@@H](CO)[C@H]1O2 | -21.6 | · | · | · | · | 66.5*[16.7 µM]
CCCCOP(=O)(c1ccc(N(C)C)cc1)C(O)c1c(Cl)cccc1Cl (centres undefined) | -8.2 | 16.4 | -7.1 | -3.3 | 11.8 | 58.9*
O=C(C[C@H]1CC[C@H]2[C@@H](COC[C@@H](O)CN2Cc2ccc(F)cc2)O1)NCc1ccccc1Cl | 78.7* | · | · | · | · | ·
O=C(C1CCCC1)N1CCCCN2[C@H](C1)[C@H](c1ccc(C#CC3(O)CCCC3)cc1)[C@@H]2CO | -2.9 | · | · | · | · | ·
C[C@H]1CN([C@@H](C)CO)C(=O)c2cc(NC(=O)Nc3ccccc3)ccc2O[C@@H]1CN(C)S(=O)(=O)c1ccccc1 | -28.3 | · | · | · | · | 28.2[16.7 µM]
Cc1cccn2c(=O)c3cc(C(=O)NCCN4CCOCC4)c(=N)n(CCCN4CCOCC4)c3nc12 | -20.0 | -10.3 | -9.3 | -4.0 | 1.7 | -15.2
Cc1noc(C)c1NC(=O)N(C)C[C@@H]1Oc2ccc(NC(=O)NC(C)C)cc2C(=O)N([C@H](C)CO)C[C@@H]1C | -39.6 | · | · | · | · | -4.8[16.7 µM]

High-throughput results: PubChem, several laboratories
